Experimental data reported in ChEMBL document CHEMBL1667836, “Synthesis of egonol derivatives and their antimicrobial activities” (2011).
Converted amounts (≈) assume the structure as drawn. The source made the active and inactive calls. No cut-off for these calls is given here.

Key:
Assay type in all cases: functional
Candida albicans = test: Antimicrobial activity against Candida albicans ATCC 10231 by MHB method
Method in brief: (§1)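 Broth-based MIC assay in Mueller Hinton broth. Test compounds were supplied from stock solutions in DMSO. The read-out was the minimum inhibitory concentration determined for each compound against each strain.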

Bacillus subtilis = test: Antimicrobial activity against Bacillus subtilis ATCC 6633 by MHB method; method in brief: as §1
Staphylococcus aureus = test: Antimicrobial activity against Staphylococcus aureus ATCC 29213 by MHB method; method in brief: as §1
Escherichia coli = test: Antimicrobial activity against Escherichia coli ATCC 8739 by MHB method; method in brief: as §1

MIC (Candida albicans) | MIC (Bacillus subtilis) | MIC (Staphylococcus aureus) | MIC (Escherichia coli) | Structure (SMILES)
25 µg/mL (≈ 39.6 µM) | inactive | 25 µg/mL (≈ 39.6 µM) | inactive | COc1cc(CC/C=C(\C=O)Cc2cc(OC)c3oc(-c4ccc5c(c4)OCO5)cc3c2)cc2cc(-c3ccc4c(c3)OCO4)oc12
100 µg/mL (≈ 248 µM) | inactive | inactive | inactive | COc1cc(CCCOC(=O)CCl)cc2cc(-c3ccc4c(c3)OCO4)oc12
25 µg/mL (≈ 60.1 µM) | inactive | inactive | 800 µg/mL (≈ 1920 µM) | COc1cc(CC/C=N/OC(=O)CCl)cc2cc(-c3ccc4c(c3)OCO4)oc12
100 µg/mL (≈ 226 µM) | 400 µg/mL (≈ 902 µM) | inactive | inactive | COc1cc(CC/C=N/OC(=O)c2ccccc2)cc2cc(-c3ccc4c(c3)OCO4)oc12
200 µg/mL (≈ 477 µM) | 400 µg/mL (≈ 955 µM) | 400 µg/mL (≈ 955 µM) | inactive | COc1ccc(-c2cc3cc(CCCOC(=O)CCl)cc(OC)c3o2)cc1OC
200 µg/mL | inactive | inactive | inactive | COc1cc(CCCOC(C)=O)cc2cc(-c3ccc4c(c3)OCO4)oc12 [EGONOL ACETATE]
50 µg/mL (≈ 123 µM) | 400 µg/mL (≈ 984 µM) | 400 µg/mL (≈ 984 µM) | 400 µg/mL (≈ 984 µM) | COc1cc(CCCOS(=O)(=O)O)cc2cc(-c3ccc4c(c3)OCO4)oc12
25 µg/mL (≈ 76.6 µM) | 800 µg/mL (≈ 2450 µM) | 800 µg/mL (≈ 2450 µM) | 800 µg/mL (≈ 2450 µM) | COc1cc(CCCO)cc2cc(-c3ccc4c(c3)OCO4)oc12 [EGONOL]
200 µg/mL (≈ 549 µM) | inactive | inactive | inactive | COc1cc(CC/C=C/C(C)=O)cc2cc(-c3ccc4c(c3)OCO4)oc12
inactive | inactive | inactive | 800 µg/mL (≈ 1760 µM) | COc1cc(CCCOC(=O)CN2CCOCC2)cc2cc(-c3ccc4c(c3)OCO4)oc12
25 µg/mL (≈ 64.1 µM) | inactive | inactive | 800 µg/mL (≈ 2050 µM) | COc1cc(CCCCl)cc2c([N+](=O)[O-])c(-c3ccc4c(c3)OCO4)oc12
800 µg/mL (≈ 2340 µM) | inactive | inactive | inactive | COc1cc(CCCO)cc2c(N)c(-c3ccc4c(c3)OCO4)oc12
200 µg/mL (≈ 524 µM) | inactive | inactive | inactive | CCN(CC)CCCc1cc(OC)c2oc(-c3ccc4c(c3)OCO4)cc2c1
50 µg/mL (≈ 147 µM) | 800 µg/mL (≈ 2350 µM) | 200 µg/mL (≈ 588 µM) | inactive | COc1cc(CCC(=O)O)cc2cc(-c3ccc4c(c3)OCO4)oc12 [EGONOIC ACID]
25 µg/mL (≈ 63.2 µM) | inactive | 200 µg/mL (≈ 506 µM) | inactive | COc1cc(CCCN2CCOCC2)cc2cc(-c3ccc4c(c3)OCO4)oc12
200 µg/mL (≈ 503 µM) | 400 µg/mL (≈ 1010 µM) | inactive | inactive | COc1cc(CC/C=N/NC(N)=S)cc2cc(-c3ccc4c(c3)OCO4)oc12
400 µg/mL (≈ 961 µM) | 400 µg/mL (≈ 961 µM) | 800 µg/mL (≈ 1920 µM) | 400 µg/mL (≈ 961 µM) | COc1c([N+](=O)[O-])c(CCCO)cc2c([N+](=O)[O-])c(-c3ccc4c(c3)OCO4)oc12
800 µg/mL (≈ 2360 µM) | inactive | inactive | inactive | COc1cc(CC/C=N/O)cc2cc(-c3ccc4c(c3)OCO4)oc12
25 µg/mL (≈ 65.6 µM) | 400 µg/mL (≈ 1050 µM) | inactive | inactive | COc1cc(CC/C=N/NC(N)=O)cc2cc(-c3ccc4c(c3)OCO4)oc12
